We go through 16 compounds from PMC11003489 (Journal of Enzyme Inhibition and Medicinal Chemistry, 2023).

Molecules are shown by their SMILES.

The test system of test [1] is human lung cancer A549 cells. The experiment in a line: MTT cytotoxicity screening on human lung cancer cells. Conditions: for IC50: Homo sapiens, A549, 72 h, read-out: A549 IC50; for SI (selectivity index): ratio of IC50 values against Wi-38 and A549 cells. The class given is cell-based. The method in brief:
(§1)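 A549 and Wi-38 cells, sourced from the National Cancer Institute (Cairo), grown in RPMI-1640 with L-glutamine, 10% FBS and 1% penicillin-streptomycin at 37 °C, 5% CO2. Seeded in triplicate at 5 × 10^4 cells, then exposed next day to test compound at 0.01, 0.1, 1, 10 and 100 µM. Viability measured by MTT relative to untreated control, and IC50 computed.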

Test [2] deals with normal human lung fibroblasts (Wi-38). As to the kind of experiment: MTT cytotoxicity screening on normal human lung fibroblasts. The class given is cell-based. As to conditions: WI-38, 72 h, read-out: Wi-38 EC50. The method in brief: as §1
In test [3] the target is CDK2 (Homo sapiens, UniProt P24941). As to the kind of experiment: In vitro CDK2 inhibition, CDK2 luminescence kinase assay kit. The class given is biochemical.

`O=C(c1nc2ccccc2[nH]1)[C@H]1[C@H](c2cccc(F)c2)[C@H]2CCCN2[C@@]12c1ccccc1-c1nc3ccccc3nc12` [Compound 4e, (1H-Benzo[d]imidazol-2-yl)((1'R,2'S,7a’R,11R)-1'-(3-fluorophenyl)-1',2',5',6',7',7a’-hexahydrospiro[indeno[1,2-b]quinoxaline-11,3'-pyrrolizin]-2'-yl)methanone]: in test [1], the IC50 – broadly, the concentration that gives 50% inhibition – was determined as 321 ± 5 nM and the “SI (selectivity index)” value came to 3.429. For the same compound, in test [2], the EC50 (usually the midpoint of the concentration-response curve) was 1100 ± 205 nM.

Take `O=C(c1nc2ccccc2[nH]1)[C@H]1[C@H](c2cccc(F)c2)C2CC3CCCCC3N2[C@@]12c1ccccc1-c1nc3ccccc3nc12` (stereo partly drawn) [Compound 6e, (1H-Benzo[d]imidazol-2-yl)((1'R,2'S,11R)-1'-(3-fluorophenyl)-1',2',4a’,5',6',7',8',8a’,9',9a’-decahydrospiro[indeno[1,2-b]quinoxaline-11,3'-pyrrolo[1,2-a]indol]-2'-yl)methanone]: in test [1], the IC50 was found to be 137 ± 16 nM and the “SI (selectivity index)” value is 0.832. Also, the concentration for a half-maximal effect (EC50) in test [2] stood at 114 ± 3 nM.

For `O=C(c1nc2ccccc2[nH]1)[C@H]1[C@H](c2cccs2)[C@H]2CCCN2[C@@]12c1ccccc1-c1nc3ccccc3nc12` [Compound 4g, (1H-Benzo[d]imidazol-2-yl)((1'S,2'S,7a’R,11R)-1'-(thiophen-2-yl)-1',2',5',6',7',7a’-hexahydrospiro[indeno[1,2-b]quinoxaline-11,3'-pyrrolizin]-2'-yl)methanone], in test [1], the IC50 amounted to 182 ± 4 nM and the “SI (selectivity index)” value is 1.384. For the same compound, in test [2], the EC50 was 252 ± 1 nM.

Regarding `O=C(c1nc2ccccc2[nH]1)[C@H]1[C@H](c2ccc(F)cc2)C2CC3CCCCC3N2[C@@]12c1ccccc1-c1nc3ccccc3nc12` (stereo partly drawn) [Compound 6c, (1H-Benzo[d]imidazol-2-yl)((1'R,2'S,11R)-1'-(4-fluorophenyl)-1',2',4a’,5',6',7',8',8a’,9',9a’-decahydrospiro[indeno[1,2-b]quinoxaline-11,3'-pyrrolo[1,2-a]indol]-2'-yl)methanone], in test [1], the IC50 amounted to 139 ± 3 nM and the “SI (selectivity index)” value was 1.208. Also, the EC50 in test [2] was 168 ± 19 nM.

`O=C(c1nc2ccccc2[nH]1)[C@H]1[C@H](c2ccco2)[C@H]2CCCN2[C@@]12c1ccccc1-c1nc3ccccc3nc12` [Compound 4a, (1H-Benzo[d]imidazol-2-yl)((1'S,2'S,7a’R,11R)-1'-(furan-2-yl)-1',2',5',6',7',7a’-hexahydrospiro[indeno[1,2-b]quinoxaline-11,3'-pyrrolizin]-2'-yl)methanone]: in test [1], the IC50 came out at 82 ± 2 nM and the “SI (selectivity index)” value worked out at 7.402. For the same compound, the EC50 in test [2] was determined as 607 ± 50 nM.

Regarding `O=C(c1nc2ccccc2[nH]1)[C@H]1[C@H](c2ccc(Br)cc2)[C@H]2CCCN2[C@@]12c1ccccc1-c1nc3ccccc3nc12` [Compound 4d, (1H-Benzo[d]imidazol-2-yl)((1'R,2'S,7a’R,11R)-1'-(4-bromophenyl)-1',2',5',6',7',7a’-hexahydrospiro[indeno[1,2-b]quinoxaline-11,3'-pyrrolizin]-2'-yl)methanone], in test [1], the IC50 stood at 135 ± 2 nM and the “SI (selectivity index)” value came to 1.303. Moreover, the concentration for a half-maximal effect (EC50) in test [2] amounted to 176 ± 2 nM.

For the compound `O=C(c1nc2ccccc2[nH]1)[C@H]1[C@H](c2ccc(F)cc2)[C@H]2CCCN2[C@@]12c1ccccc1-c1nc3ccccc3nc12` [Compound 4c, (1H-Benzo[d]imidazol-2-yl)((1'R,2'S,7a’R,11R)-1'-(4-fluorophenyl)-1',2',5',6',7',7a’-hexahydrospiro[indeno[1,2-b]quinoxaline-11,3'-pyrrolizin]-2'-yl)methanone], in test [1], the IC50 was determined as 206 ± 9 nM and the “SI (selectivity index)” value stood at 1.053. The EC50 in test [2] came out at 217 ± 7 nM.

For the compound `O=C(c1nc2ccccc2[nH]1)[C@H]1[C@H](c2cccs2)C2CC3CCCCC3N2[C@@]12c1ccccc1-c1nc3ccccc3nc12` (stereo partly drawn) [Compound 6g, (1H-Benzo[d]imidazol-2-yl)((1'S,2'S,11R)-1'-(thiophen-2-yl)-1',2',4a’,5',6',7',8',8a’,9',9a’-decahydrospiro[indeno[1,2-b]quinoxaline-11,3'-pyrrolo[1,2-a]indol]-2'-yl)methanone], in test [1], the IC50 was 84 ± 4 nM and the “SI (selectivity index)” value is given as 1.952. Moreover, the EC50 in test [2] was 164 ± 60 nM.

For `O=C(c1nc2ccccc2[nH]1)[C@H]1[C@H](c2ccccc2)[C@H]2CCCN2[C@@]12c1ccccc1-c1nc3ccccc3nc12` [Compound 4h, (1H-Benzo[d]imidazol-2-yl)((1'R,2'S,7a’R,11R)-1'-phenyl-1',2',5',6',7',7a’-hexahydrospiro[indeno[1,2-b]quinoxaline-11,3'-pyrrolizin]-2'-yl)methanone], in test [1], the IC50 was 177 ± 3 nM and the “SI (selectivity index)” value worked out at 1.090. Moreover, the EC50 in test [2] was 193 ± 10 nM.

As to `COc1ccc([C@@H]2C3CC4CCCCC4N3[C@@]3(c4ccccc4-c4nc5ccccc5nc43)[C@H]2C(=O)c2nc3ccccc3[nH]2)cc1` (stereo partly drawn) [Compound 6f, (1H-Benzo[d]imidazol-2-yl)((1'R,2'S,11R)-1'-(4-methoxyphenyl)-1',2',4a’,5',6',7',8',8a’,9',9a’-decahydrospiro[indeno[1,2-b]quinoxaline-11,3'-pyrrolo[1,2-a]indol]-2'-yl)methanone], in test [1], the 50% inhibitory concentration (IC50) was found to be 107 ± 2 nM and the “SI (selectivity index)” value was found to be 5.130. In addition, the EC50 in test [2] was determined as 549 ± 10 nM.

With `O=C(c1nc2ccccc2[nH]1)[C@H]1[C@H](c2ccc(Br)cc2)C2CC3CCCCC3N2[C@@]12c1ccccc1-c1nc3ccccc3nc12` (stereo partly drawn) [Compound 6d, (1H-Benzo[d]imidazol-2-yl)((1'R,2'S,11R)-1'-(4-bromophenyl)-1',2',4a’,5',6',7',8',8a’,9',9a’-decahydrospiro[indeno[1,2-b]quinoxaline-11,3'-pyrrolo[1,2-a]indol]-2'-yl)methanone], in test [1], the IC50 turned out to be 87 ± 3 nM and the “SI (selectivity index)” value came to 0.885. Moreover, the EC50 in test [2] is 77 ± 1 nM.

`O=c1[nH]cc(F)c(=O)[nH]1` [Compound 5-Fu, 5-fluorouracil, reference compound]: in test [1], the IC50 worked out at 3780 ± 520 nM and the “SI (selectivity index)” value is on record as 1.107. Besides, the EC50 in test [2] was 4190 ± 168 nM.

`O=C(c1nc2ccccc2[nH]1)[C@H]1[C@H](c2ccco2)C2CC3CCCCC3N2[C@@]12c1ccccc1-c1nc3ccccc3nc12` (stereo partly drawn) [Compound 6a, (1H-Benzo[d]imidazol-2-yl)((1'S,2'S,11R)-1'-(furan-2-yl)-1',2',4a’,5',6',7',8',8a’,9',9a’-decahydrospiro[indeno[1,2-b]quinoxaline-11,3'-pyrrolo[1,2-a]indol]-2'-yl)methanone]: in test [1], the IC50 turned out to be 98 ± 6 nM and the “SI (selectivity index)” value is on record as 1.142. Also, the EC50 in test [2] was 112 ± 1 nM.

As to `O=C(c1nc2ccccc2[nH]1)[C@H]1[C@H](c2ccc(Cl)cc2Cl)[C@H]2CCCN2[C@@]12c1ccccc1-c1nc3ccccc3nc12` [Compound 4b, (1H-Benzo[d]imidazol-2-yl)((1'R,2'S,7a’R,11R)-1'-(2,4-dichlorophenyl)-1',2',5',6',7',7a’-hexahydrospiro[indeno[1,2-b]quinoxaline-11,3'-pyrrolizin]-2'-yl)methanone], in test [1], the IC50 amounted to 225 ± 5 nM and the “SI (selectivity index)” value came to 3.942. For the same compound, in test [2], the EC50 came to 887 ± 11 nM.

Regarding `O=C(c1nc2ccccc2[nH]1)[C@H]1[C@H](c2ccccc2)C2CC3CCCCC3N2[C@@]12c1ccccc1-c1nc3ccccc3nc12` (stereo partly drawn) [Compound 6h, (1H-Benzo[d]imidazol-2-yl)((1'R,2'S,11R)-1'-phenyl-1',2',4a’,5',6',7',8',8a’,9',9a’-decahydrospiro[indeno[1,2-b]quinoxaline-11,3'-pyrrolo[1,2-a]indol]-2'-yl)methanone], in test [1], the IC50 was found to be 202 ± 6 nM and the “SI (selectivity index)” value was found to be 0.856. Further, in test [2], the EC50 stood at 173 ± 1 nM.

As to `O=C(c1nc2ccccc2[nH]1)[C@H]1[C@H](c2ccc(Cl)cc2Cl)C2CC3CCCCC3N2[C@@]12c1ccccc1-c1nc3ccccc3nc12` (stereo partly drawn) [Compound 6b, (1H-Benzo[d]imidazol-2-yl)((1'R,2'S,11R)-1'-(2,4-dichlorophenyl)-1',2',4a’,5',6',7',8',8a’,9',9a’-decahydrospiro[indeno[1,2-b]quinoxaline-11,3'-pyrrolo[1,2-a]indol]-2'-yl)methanone], in test [3] (10 μM), the “% inhibition ± SD at [10 μM] of CDK2” value was determined as 70.72 ± 2.8%. In test [3] (CDK2 IC50, serial dilutions 0.01–10 μM, mean ± SD of three replicates), this compound displayed an IC50 of 177 nM. Moreover, the inhibition (in general, how much of the control response was suppressed) at 10 µM in test [3] (read-out: % inhibition ± SD at [10 μM] of CDK2, 10 μM) worked out at 70.7%. For the same compound, in test [1], the half-maximal inhibitory concentration (IC50) stood at 54 ± 8 nM and the “SI (selectivity index)” value was 6.648. Further, the EC50 in test [2] was 359 ± 8 nM.
